TRPC6 inhibitor: mouse TRPC6 channel inhibitors, primary screen, cell-based, HEK293, membrane potential dye; Short transient receptor potential channel 6 (Mus musculus), Q61143; AID 2553, 2010; ACh-evoked depolarization; hits give low values; 1.1% of 310,000 active; B-score at 10 µM;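 active = B-score under library mean minus 3 SD, initial fluorescence not abnormally high, positive integrated signal ratio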;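 also: B-score derived from integrated fluorescence ratio over the kinetic read; more negative B-score means stronger inhibition of depolarization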
Target sequence (Q61143 whole entry, looked up): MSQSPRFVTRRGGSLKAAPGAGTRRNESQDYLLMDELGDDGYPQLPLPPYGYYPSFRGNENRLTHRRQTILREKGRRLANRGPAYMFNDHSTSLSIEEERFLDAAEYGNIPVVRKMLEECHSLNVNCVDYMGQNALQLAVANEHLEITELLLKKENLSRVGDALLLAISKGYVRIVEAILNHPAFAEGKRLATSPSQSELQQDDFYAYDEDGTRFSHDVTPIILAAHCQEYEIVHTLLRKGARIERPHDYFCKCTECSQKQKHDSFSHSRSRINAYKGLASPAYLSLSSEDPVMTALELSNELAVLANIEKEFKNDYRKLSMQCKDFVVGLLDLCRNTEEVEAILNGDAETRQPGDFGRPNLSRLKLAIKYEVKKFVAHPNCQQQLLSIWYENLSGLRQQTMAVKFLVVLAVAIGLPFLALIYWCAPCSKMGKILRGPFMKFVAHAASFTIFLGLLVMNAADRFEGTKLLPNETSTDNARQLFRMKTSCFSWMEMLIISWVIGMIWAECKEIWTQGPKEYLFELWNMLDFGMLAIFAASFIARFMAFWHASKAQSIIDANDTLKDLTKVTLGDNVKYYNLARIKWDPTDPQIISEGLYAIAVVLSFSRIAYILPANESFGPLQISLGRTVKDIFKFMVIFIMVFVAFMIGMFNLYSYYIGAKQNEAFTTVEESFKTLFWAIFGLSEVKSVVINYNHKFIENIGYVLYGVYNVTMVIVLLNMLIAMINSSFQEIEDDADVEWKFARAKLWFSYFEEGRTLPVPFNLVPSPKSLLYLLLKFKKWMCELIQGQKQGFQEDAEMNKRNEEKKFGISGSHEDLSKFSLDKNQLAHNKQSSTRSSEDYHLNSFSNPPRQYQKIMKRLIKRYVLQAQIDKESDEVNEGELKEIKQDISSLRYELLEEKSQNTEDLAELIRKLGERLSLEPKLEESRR
TRPC4 potent: positive allosteric modulators of TRPC4, primary screen, cell-based, mouse TRPC4beta, HEK293 mu-opioid, Fluo-4 calcium; DAMGO EC20, Fluo-4 Ca2+ flux; hits give high values; B-score at 10 µM; 0.42% of 310,000 active; AID 2227, 2009;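 active = B-score of calcium response area above 5 SD of library B-scores, with initial fluorescence ratio within 5 SD of library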
TRPC6 act: mouse TRPC6 channel activators, primary screen, cell-based, HEK293, membrane potential dye; HEK293-TRPC6 membrane potential dye fluorescence; hits give high values; B-score at 10 µM; 0.13% of 310,000 active; AID 2550, 2010;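 active = B-score of the integrated fluorescence ratio above library mean plus 3 SD, and starting fluorescence ratio within library mean plus 5 SD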;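 also: higher score means more depolarization so channel activation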
TRPC4 act: activators of mouse TRPC4 channel, primary screen, Fluo4 calcium, HEK293 TRPC4beta/mu-opioid cells; Fluo4 calcium fluorescence; hits give high values; B-score at 10 µM; 0.49% of 310,000 active;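 active = B-score above 5 SD of library B-scores, and initial fluorescence ratio not above library mean plus 5 SD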;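 also: positive B-score marks a calcium rise read as TRPC4 activation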
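Test system: HEK293 cells stably co-expressing mouse TRPC4beta and mu-opioid receptor | Schedule: Fluo4 dye loading 45 min at room temperature, 110 s recording | Measured by: Kinetic Fluo4 calcium fluorescence, 5 s baseline at 1 Hz | Evaluation: B score of integrated ratio | Controls: Buffer (low) and maximal DAMGO (high)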
TRPC4 inh: inhibitors of mouse TRPC4 channel, primary screen, Fluo4 calcium, HEK293 TRPC4beta/mu-opioid cells; Short transient receptor potential channel 4 (Mus musculus), Q9QUQ5; DAMGO-evoked Fluo4 calcium flux; hits give low values; B-score at 10 µM; 0.39% of 300,000 active; AID 2247, 2010;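 active = B-score over 3 SD under the library average, no early fluorescence shift, positive overall ratio signal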
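Material: HEK293 cells with stable TRPC4beta plus mu-opioid receptor expression / Probe or stimulus: DAMGO in two steps, submaximal then maximal / Compound: single concentration per test compound / Technique: kinetic Fluo4 fluorescence imaging of calcium influx / Read-out: per-well B score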
Hits are given with their value; – = inactive; · = no result shown. Rows were chosen to be rich in hits. Some 2.3% of all compounds tested hit in one or more screens of this group.

SMILES	TRPC6 inhibitor	TRPC4 potent	TRPC6 act	TRPC4 act	TRPC4 inh
Cc1ccc(S(=O)(=O)N(C)C)cc1NC(=O)CN1C(=O)NC2(CCCCCCC2)C1=O	–	–	–	–	–
Cc1ccc(Nc2cc(C)nc(-c3ccccc3)n2)cc1	–	–	–	–	–
O=C(O)c1ccc(NC(=S)NC(=O)c2ccc(-c3ccccc3)cc2)cc1	–	–	–	–	-6
CC(C)(C)c1ccc(N2C(=N)SCC2=O)cc1	–	33	–	–	–
Cc1ccc(C(=O)NNC(=S)NC(=O)c2ccccc2)cc1	–	–	–	218	–
NCCNC(=O)c1c(O)c2cccc3c2n(c1=O)CCC3	–	–	–	104	–
Cc1cccn2c(CNCCc3ccccn3)c(C(=O)N3CCOCC3)nc12	–	–	–	171	–
CCCCN1C(=O)C(=O)N(CC(=O)Nc2cc(OCC)c(N3CCOCC3)cc2OCC)C1=O	–	21	–	–	–
CC(=O)NNC(=S)NC(=O)C(c1ccccc1)c1ccccc1	–	–	–	–	–
COc1ccc(CCNC(=O)c2cc(C)oc2C)cc1OC	–	–	–	–	–
O=C(Cc1cccs1)Nc1nc(-c2ccc(F)cc2F)cs1	–	85	–	–	–
O=C(c1cc(COc2ccc(F)cc2Cl)on1)N(CCO)Cc1cccs1	–	11	–	–	–
CCCN1CCN(S(=O)(=O)c2c(C)[nH]c(C)c2C(=O)N2CCCCC2)CC1	–	–	–	–	–
COc1ccc(Nc2nc3c([nH]2)c(=O)[nH]c(=O)n3C)cc1	–	–	–	–	–
O=C(c1cc(-c2ccc(Br)cc2)n[nH]1)N1CCN(C(=O)c2ccccc2Br)CC1	–	–	–	–	–
Cc1ccc(C(=O)NC(=S)NNC(=O)COc2ccccc2C)cc1	–	–	–	54	–
CCCCCSc1nnc2c(n1)OC(c1cccn1C)N(C(C)=O)c1ccccc1-2 (centres undefined)	–	–	–	193	–
Cc1ccc(N=Nc2c(N)n[nH]c2N)cc1	–	–	–	–	–
COc1ccccc1Oc1nc(C)c(C(C)=O)cc1C#N	–	12	–	–	–
O=C(c1sc2ccccc2c1Cl)N(Cc1ccco1)C1CCS(=O)(=O)C1 (centres undefined)	–	–	–	59	–
CC(C)NC(=S)N1CCN(C/C=C/c2ccccc2)CC1	–	–	–	–	-6
CCOC(=O)c1cnc2ccc(C(=O)OC)cc2c1Nc1ccc2c(c1)OCCO2	–	–	–	–	–
CCCCCN(C(=O)CCC(=O)OC(C)C(=O)c1ccc(Cl)cc1)c1c(N)n(CCCC)c(=O)[nH]c1=O (centres undefined)	–	–	–	–	–
O=C(CN1CCN(S(=O)(=O)c2cc(Cl)ccc2Cl)CC1)Nc1ccc2c(c1)OCCO2	-5.6	–	–	57	–
Cc1ccc(N(C(=O)CNC(=O)c2ccco2)C(C(=O)NC2CCCCC2)c2ccncc2)cc1F (centres undefined)	–	–	–	–	–
SMILES	TRPC6 inhibitor	TRPC4 potent	TRPC6 act	TRPC4 act	TRPC4 inh
C=CCOc1ccc(C(=O)Nc2ccccc2C(=O)NCc2cccnc2)cc1	–	–	–	–	–
CC1CCCCN1C(=O)CSc1nc(C2CC2)nc2ccccc12 (centres undefined)	–	–	–	–	–
O=C(Nc1ccccc1)C1=C[C@H](c2ccc(C(F)(F)F)cc2)C[C@H](OCc2ccc(CO)cc2)O1	–	–	–	–	–
CCC(CC)C(=O)c1c[nH]c(C(=O)NCc2ccccn2)c1	–	–	–	–	–
CCOC(=O)[C@@H]1CCNC[C@@H]1c1ccccc1	–	–	–	190	–
Cc1csc(CNC(=O)c2ccc(OC3CCN(CCc4ccccc4)CC3)cc2)n1	–	–	–	–	–
COc1cc(CNC2CCCC2)c(Br)cc1OC1CCCC1	–	–	–	–	-7
COc1ccc(C(=O)CN2CCN(c3cc(C)nc4ccccc34)CC2)cc1	–	–	–	–	–
COC(=O)c1sccc1NC(=O)CSc1ccccc1NC(=O)CNC(C)C	–	–	–	–	-6
OCC1(CCCc2ccccc2)CCN(Cc2cnc(N3CCOCC3)s2)CC1	–	–	–	46	–
COc1ccc(CNCc2cccc(Oc3ccccc3)c2)cc1	–	–	–	–	-6
Cc1cc(-c2nn(-c3ccccc3F)cc2CNCCc2cnc[nH]2)c(C)s1	–	–	–	125	–
Cc1cc(C)cc(NC(=O)c2nnn(Cc3cc(C)ccc3C)c2N)c1	–	17	–	–	–
CC1c2ccccc2SC(CCCN(C)C)c2ccccc21 (centres undefined)	–	–	–	–	–
O=C(CCN1C(=O)C2CC=CCC2C1=O)Nc1nccs1 (centres undefined)	–	–	–	–	–
CCOC(=O)C1CCN(CC(O)COc2ccc(C(C)(C)C)cc2)CC1 (centres undefined)	–	–	–	–	-6
CN(C)CCNC(=O)c1scc2c1CCCC2	–	–	–	142	–
NC(=O)NCCN1CCN(c2ncc(C(F)(F)F)cc2Cl)CC1	–	15	–	–	–
CC(C)CCc1noc(CN2CCN(c3ccc(Cl)cn3)CC2)n1	–	16	–	–	–
COc1ccc(OC)c(S(=O)(=O)Nc2ccc(-c3ccc4nncn4n3)cc2)c1	–	–	–	–	–
O=C(CN1CCN(CC(=O)Nc2ccccc2Cc2ccccc2)CC1)Nc1ccccc1Cl	–	–	–	–	–
Cc1ccc2sc(-c3ccc(NC(=O)/C=C\C(=O)O)cc3)nc2c1	–	–	–	–	–
O=C1S/C(=C\c2ccc(N3CCOCC3)o2)C(=O)N1c1ccccc1	–	–	–	–	–
Cc1ccc(CSc2nnc(-c3cccs3)n2C)cc1	–	–	–	–	–
Cc1ccc(C2(CCNCc3ccc(N(C)C)cc3)CCOC(C(C)C)C2)cc1 (centres undefined)	–	–	–	111	–
SMILES	TRPC6 inhibitor	TRPC4 potent	TRPC6 act	TRPC4 act	TRPC4 inh
CN(C)C(CNC(=O)CCOc1ccccc1)c1ccco1 (centres undefined)	–	–	–	–	·
O=C1Nc2ccccc2C12Nc1ccccc1-c1nc3ccccc3n12 (centres undefined)	–	–	–	–	–
CCC(C)(C(=O)NC1CCCC1)N(Cc1cccs1)C(=O)c1ccccn1 (centres undefined)	–	–	–	–	–
CC(/C=C1\SC(=S)N(C(C(=O)O)C(C)C)C1=O)=C\c1ccccc1 (centres undefined)	–	–	–	–	-6
O=[N+]([O-])c1cc(S(=O)(=O)O)cc([N+](=O)[O-])c1NN(c1ccccc1)c1ccccc1	–	–	–	–	–
CN1CCCC(OC(=O)c2ccccc2Br)C1 (centres undefined)	–	10	–	–	–
CCOc1cc(N2CCOCC2)c(OCC)cc1NC(=O)c1ccc2ccccc2n1	–	11	–	–	–

Bioassay records (PubChem)
